Consider one molecule from publication PMC7729281 (Biochemistry, 2020).

Broadly, the Km is the concentration of substrate that gives half-maximal velocity. The term kcat denotes the maximal rate divided by the concentration of active sites.

In one assay the target is T1, h15-LOX-1 (Homo sapiens, UniProt P16050).
T1 sequence (P16050 1-662): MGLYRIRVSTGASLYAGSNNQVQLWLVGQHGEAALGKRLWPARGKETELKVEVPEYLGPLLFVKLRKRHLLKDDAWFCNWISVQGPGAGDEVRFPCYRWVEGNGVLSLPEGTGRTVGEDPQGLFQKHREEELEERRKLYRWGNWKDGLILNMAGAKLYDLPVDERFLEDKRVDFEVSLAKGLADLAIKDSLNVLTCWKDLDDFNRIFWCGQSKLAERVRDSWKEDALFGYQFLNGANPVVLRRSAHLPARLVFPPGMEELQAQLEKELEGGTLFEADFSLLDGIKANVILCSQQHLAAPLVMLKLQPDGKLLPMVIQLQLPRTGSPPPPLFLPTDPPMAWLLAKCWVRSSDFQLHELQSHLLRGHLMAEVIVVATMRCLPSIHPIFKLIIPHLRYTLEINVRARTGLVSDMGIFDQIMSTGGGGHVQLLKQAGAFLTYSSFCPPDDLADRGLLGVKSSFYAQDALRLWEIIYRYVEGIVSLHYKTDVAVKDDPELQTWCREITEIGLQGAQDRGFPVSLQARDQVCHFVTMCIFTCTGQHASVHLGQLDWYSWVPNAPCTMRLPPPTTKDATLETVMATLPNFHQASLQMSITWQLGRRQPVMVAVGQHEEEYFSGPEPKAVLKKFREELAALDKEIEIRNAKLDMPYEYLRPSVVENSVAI
Kind of assay: Product analysis of h15-LOX-1 reactions. It is filed as biochemical. Put shortly: (§1)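 h15-LOX-1 (0.125 μM, pH 7.5) or h12-LOX (0.300 μM, pH 8.0) was reacted in 25 mM HEPES at room temperature under ambient O2. Substrates were 10 μM DHA for 1 min (monitored at 234 nm) or 1 μM 14S-HpDHA for 20 min (h15-LOX-1) or 1 h (h12-LOX) (monitored at 270 nm). Reactions were quenched with acetic acid, spiked with d5-maresin-1, extracted into DCM and background-subtracted against a no-enzyme control. Split samples were run with or without trimethyl phosphite reduction. Products were identified by C18 LC-MS/MS (qTOF), N = 3.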

The target in assay [1] is T2, h12-LOX (Homo sapiens, UniProt P18054).
T2 sequence (P18054 1-663): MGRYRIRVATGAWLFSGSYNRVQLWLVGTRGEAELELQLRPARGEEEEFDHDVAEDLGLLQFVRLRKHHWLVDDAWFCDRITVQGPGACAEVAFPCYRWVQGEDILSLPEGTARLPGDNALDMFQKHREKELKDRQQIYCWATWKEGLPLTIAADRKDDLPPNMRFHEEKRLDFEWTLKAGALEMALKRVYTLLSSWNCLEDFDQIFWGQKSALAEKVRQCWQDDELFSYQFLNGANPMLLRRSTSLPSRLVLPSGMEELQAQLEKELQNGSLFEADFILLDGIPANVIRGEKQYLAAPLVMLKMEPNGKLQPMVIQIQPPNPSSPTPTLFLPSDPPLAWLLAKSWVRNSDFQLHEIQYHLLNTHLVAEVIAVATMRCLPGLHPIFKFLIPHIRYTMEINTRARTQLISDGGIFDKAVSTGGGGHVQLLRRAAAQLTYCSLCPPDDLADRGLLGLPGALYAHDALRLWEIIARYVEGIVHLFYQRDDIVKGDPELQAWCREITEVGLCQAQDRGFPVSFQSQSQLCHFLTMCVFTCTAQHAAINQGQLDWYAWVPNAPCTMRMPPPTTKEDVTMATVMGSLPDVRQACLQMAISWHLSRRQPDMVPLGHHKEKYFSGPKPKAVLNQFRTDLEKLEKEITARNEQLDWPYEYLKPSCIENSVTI
As to the kind of experiment: Product analysis of h12-LOX reactions. It is filed as biochemical. Particulars: h12-LOX + 1 μM 14S-HpDHA, 60 min, pH 8.0, ambient O2. Put shortly: as §1

Assay [2] has as its target T2, h12-LOX. As to the kind of experiment: Steady-state kinetics of h12-LOX.
[3] abbreviates: h15-LOX-1 + 1 μM 14S-HpDHA, 20 min, pH 7.5, ambient O2.
[4] abbreviates: h12-LOX + substrate, 25 mM HEPES pH 8.0, RT.

“And” between values parts separate entries of the source, which are not always exact repeats. Equal values may be shown once.

On to `CC/C=C\C/C=C\C[C@@H](/C=C/C=C\C/C=C\C/C=C\CCC(=O)O)OO` [14S-HpDHA, 14S-hydroperoxy-4Z,7Z,10Z,12E,16Z,19Z-docosahexaenoic acid], for which, at h15-LOX-1 (setting [3]), the “product profile: 7S,14S-EZE-diHpDHA” value was 29% and 29 ± 6%; the “product profile: 13S,14S-epoxy-DHA (detected as 7S/R,14S-EEE-diHDHA)” value is 71% and 71 ± 6%; the “product profile: 14S,20-diHpDHA” value is <1.0%. Also, on h15-LOX-1 (h15-LOX-1 + 14S-HpDHA, Figure S3), the “loss in 7S,14S-EZE-diHpDHA production at increased pH” value amounted to 7 fold. Besides, at h12-LOX [1], the “product profile: 7S,14S-EZE-diHpDHA” value is 12% and 12 ± 2%; the “product profile: 13S,14S-epoxy-DHA (detected as 7S/R,14S-EEE-diHDHA)” value is 76% and 76 ± 11%; the “product profile: 14S,20-diHpDHA” value was 13% and 13 ± 9%. Also, on h12-LOX [2] (h12-LOX + 14S-HpDHA), the “fold difference of 13S,14S-epoxy-DHA biosynthetic flux” value is recorded as 1.0. For the same molecule, at h12-LOX [2] (h12-LOX + 14S-HpDHA, B.F. = kcat/KM * % product), the “13S,14S-epoxy-DHA biosynthetic flux” value is on record as 0.0018. Also, on h12-LOX [2] (setting [4]), the Km amounted to 88 ± 16 µM and the kcat is 0.22 ± 0.02 s⁻¹. For the same molecule, the reduction of kcat on h12-LOX [2] (h12-LOX, 14S-HpDHA relative to DHA) worked out at 60 fold. Besides, the “fold difference of kcat/KM” value at h12-LOX [2] (h12-LOX, kcat/KM of enzyme with DHA set to 1 (Table 5)) was −5880.
